Test results taken from article PMC3417756 (Bioorganic & medicinal chemistry, 2012).

Experiments:
HCT-116 cells = experiment: Human colon tumor HCT-116 cytotoxicity assay; type: cell-based; details: HCT-116, read-out: IC50 HCT-116
[1] = MTT cytotoxicity assay in murine macrophage cells; type: cell-based; details: mouse, RAW 264.7 murine macrophage cells
phosphorylation of IκBα = experiment: Western blot analysis of phosphorylation of IκBα in RAW264.7 cells; type: cell-based, mouse; details: increasing concentrations, in the presence of LPS, 4 hr
In short: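 Cells were grown to near confluency and dosed with LPS plus compound at 37 °C. Lysates were made in SDS/2-mercaptoethanol loading buffer, sonicated 15 s and heated at 99.9 °C for 5 min. Proteins were run on 4–15% polyacrylamide SDS gels and transferred to membrane, which was blocked with 5% milk for 1 h. Probes were anti-phospho-IκB and anti-IκB (1:1000) with HRP secondary (1:3000, 1 h, room temperature), detected by chemiluminescence on X-ray film; β-actin served as control.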

NF-κB = experiment: LPS-induced NF-κB luciferase reporter assay in RAW264.7 cells; type: cell-based; details: Mus musculus, RAW264.7, read-out: inhibition of NF-κB
In short: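 RAW264.7 cells stably transfected with an NF-κB luciferase reporter were seeded at 5 × 10^4 cells per well in 96-well plates. After 24 h recovery, cells were exposed to test compound plus LPS (100 ng/mL) for 18 h. Lysates were mixed with luciferase assay reagent and luminescence was read. IC50 is given as mean ± SE, n = 3.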

[2] = system: nitric oxide (NO) production; experiment: Griess assay of LPS stimulated nitric oxide production in RAW264.7 cells; type: cell-based, murine; details: concentrations up to 10 μM
In short: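 RAW264.7 cells were plated in RPMI1640 and held 24 h at 37 °C. Medium was replaced, then compound and E. coli 055:B5 LPS were added. Culture supernatant was reacted with Griess reagent (0.5% sulfanilamide, 0.05% N-1-naphthylethylenediamine dihydrochloride, 2.5% H3PO4) for 30 min at room temperature in the dark. Absorbance was read at 530 nm and converted to nitrite using a sodium nitrite standard curve.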

RAW 264.7 cells = experiment: MTT cytotoxicity assay in murine macrophage cells; type: cell-based
iNOS = experiment: qPCR of LPS-induced iNOS expression in RAW264.7 cells; type: cell-based, mouse; details: concentrations up to 10 μM; data not shown
In short: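 RAW264.7 cells were co-treated with LPS (100 ng/mL) and compound at 0.01–10 μM. Total RNA (0.5 μg) was DNase I-treated and reverse transcribed, and cDNAs were pooled per condition. SYBR Green real-time PCR array was normalised to GAPDH. Data come from three independent experiments and were compared by one-way ANOVA (p<0.05).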

Structure (SMILES) | IC50 (HCT-116 cells) [µM] | IC50 at 18 h [1] [µM] | IκBα phosphorylation (phosphorylation of IκBα) | IC50 (NF-κB) [µM] | inhibition of LPS stimulated NO production [2] | cytotoxicity to RAW 264.7 macrophage immune cells (in words) (RAW 264.7 cells) | effect on iNOS expression (iNOS)
CCC(C)/C=C/[C@@H](O)[C@H](O)[C@@H](O)[C@@H](OC)C(=O)N[C@H]1CCCCN(C)C1=O (stereo partly shown) [compound 14, bengamide F’] | 5.1 | > 50 | – | – | – | – | –
CO[C@@H](C(=O)N[C@H]1CC[C@@H](OC(=O)C2CCCCC2)CN(C)C1=O)[C@H](O)[C@@H](O)[C@H](O)/C=C/C(C)(C)C [compound 12, LAF 389, reference compound] | – | > 50 | – | – | – | – | –
CC1=C(O)C(=O)C=C2C1=CC=C1[C@@]2(C)CC[C@@]2(C)[C@@H]3C[C@](C)(C(=O)O)CC[C@]3(C)CC[C@]12C [compound 5, celastrol, reference compound] | – | > 50 | – | – | – | – | –
CO[C@@H](C(=O)N[C@H]1CCCCNC1=O)[C@H](O)[C@@H](O)[C@H](O)/C=C/C(C)C [compound 8, bengamide E] | – | > 50 | clear decrease in the levels of observed IκBα phosphorylation | – | – | – | –
CCCCCCCCCCCCCC(=O)O[C@H]1CC[C@H](NC(=O)[C@H](OC)[C@H](O)[C@@H](O)[C@H](O)/C=C/C(C)C)C(=O)NC1 [compound 6, bengamide A] | – | > 50 | clear decrease in the levels of observed IκBα phosphorylation | 0.08 | Neither 6 nor 7 showed NO inhibition activity | without cytotoxicity | Neither 6 nor 7 showed NO inhibition activity or an effect on iNOS expression
CCCCCCCCCCCCCC(=O)O[C@H]1CC[C@H](NC(=O)[C@H](OC)[C@H](O)[C@@H](O)[C@H](O)/C=C/C(C)C)C(=O)N(C)C1 [compound 7, bengamide B] | – | > 50 | clear decrease in the levels of observed IκBα phosphorylation | 0.09 | Neither 6 nor 7 showed NO inhibition activity | without cytotoxicity | Neither 6 nor 7 showed NO inhibition activity or an effect on iNOS expression
CCC(C)/C=C/[C@@H](O)[C@H](O)[C@@H](O)[C@@H](OC)C(=O)N[C@H]1CCCCNC1=O (stereo partly shown) [compound 13, bengamide E’] | – | > 50 | – | – | – | – | –
